In the library only some 1% were active in any assay of this set; here they are far more common.
VIM-2 inhibitor: blocks Pseudomonas aeruginosa VIM-2 metallo-beta-lactamase. AID 1527. inhibition, % at 5.6 µM. purified VIM-2, nitrocefin hydrolysis, epi-absorbance fluorescence. 290,000 compounds, 0.89% hits;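 active means inhibition above the mean of all tested compounds plus 3 SD, cutoff set per screening run, cut at about 7.5% in these data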;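 further: red hydrolysis product quenches plate fluorescence so inhibitors raise well fluorescence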
FID counter: displaces DNA intercalator in HCV helicase counter-screen; 290,000 compounds, 0.17% hits; inhibition, % at 7.9 µM; DNA fluorescent intercalator displacement, fluorescence; AID 1845; in the data active means inhibition above about 37%;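 further: higher means more ethidium bromide displaced from hairpin DNA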
IMP-1 inh: blocks Pseudomonas aeruginosa IMP-1 metallo-beta-lactamase; 290,000 compounds, 0.45% hits; purified IMP-1, nitrocefin hydrolysis, epi-absorbance fluorescence; inhibition, % at 5.6 µM;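 active means inhibition above the mean plus 3 SD of all compounds in the same screening run, cut at about 4.5% in these data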
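Assay system: purified IMP-1; Quantity: IMP-1 0.2 nM before substrate addition; Medium: HEPES buffer pH 7.1 with ZnSO4 and Brij 35; Incubation: 15 min enzyme–compound preincubation, then 25 min nitrocefin reaction, 25 °C; Signal: fluorescence quenching readout, ex 480/em 530 nm; Controls: DMSO with and without IMP-1; Repeats: singlicate testing.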
RAD54 inh: inhibitors of human RAD54 branch migration; Q92698; RAD54 Holliday junction branch migration, FAM/BHQ fluorescence; inhibition, % at 10.4 µM; 360,000 compounds, 0.14% hits; AID 602329;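 active means mean normalized replicate activity at least 40 and at least half of replicates scoring 40 or more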;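 further: inhibitors cause a drop in the FAM fluorescence signal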
Target sequence (Q92698 whole entry, looked up): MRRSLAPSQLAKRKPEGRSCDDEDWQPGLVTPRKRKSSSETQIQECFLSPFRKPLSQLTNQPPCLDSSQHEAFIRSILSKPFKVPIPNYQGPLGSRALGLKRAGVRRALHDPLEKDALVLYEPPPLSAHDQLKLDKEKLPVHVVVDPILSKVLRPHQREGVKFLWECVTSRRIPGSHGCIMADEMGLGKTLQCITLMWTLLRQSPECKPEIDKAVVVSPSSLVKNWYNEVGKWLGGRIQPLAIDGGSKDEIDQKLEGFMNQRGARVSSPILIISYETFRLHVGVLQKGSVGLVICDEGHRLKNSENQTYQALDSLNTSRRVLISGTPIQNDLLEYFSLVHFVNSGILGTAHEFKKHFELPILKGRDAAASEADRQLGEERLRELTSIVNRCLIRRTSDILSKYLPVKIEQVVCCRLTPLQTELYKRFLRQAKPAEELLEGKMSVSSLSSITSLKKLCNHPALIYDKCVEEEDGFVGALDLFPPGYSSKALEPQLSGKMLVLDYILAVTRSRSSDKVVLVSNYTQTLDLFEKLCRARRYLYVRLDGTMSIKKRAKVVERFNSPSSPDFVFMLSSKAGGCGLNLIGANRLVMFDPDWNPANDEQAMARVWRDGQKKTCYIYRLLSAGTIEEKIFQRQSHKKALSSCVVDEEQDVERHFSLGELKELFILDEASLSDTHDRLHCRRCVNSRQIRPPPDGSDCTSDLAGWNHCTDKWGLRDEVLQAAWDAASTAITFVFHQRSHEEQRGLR
PvdQ inh: blocks Pseudomonas aeruginosa PvdQ acylase activity | 340,000 compounds, 0.063% hits | purified PvdQ acylase, fluorescence plate reader | inhibition, % at 10 µM; in the data active means inhibition above about 30%, passing the limit was not always enough
Of the large screens only hits and unclear results are named; the others gave an inactive call.

C[C@H]1CCCCO[C@@H](CN(C)C(=O)c2ccncc2)[C@@H](C)CN([C@@H](C)CO)C(=O)c2cc(NC(=O)c3ccncc3)ccc2O1	none (no result: VIM-2 inhibitor, FID counter, IMP-1 inh, PvdQ inh)
O=c1c2ccccc2nc(SCc2ccc([N+](=O)[O-])cc2)n1-c1ccc(Cl)cc1	none (no result: RAD54 inh)
OCCCNc1c2ccccc2nc2ccccc12	VIM-2 inhibitor 8.3, FID counter 45, RAD54 inh 97
COc1ccc(S(=O)(=O)N[C@@H]2CC[C@H](CC(=O)NCc3ccccc3F)O[C@@H]2CO)cc1	none (no result: VIM-2 inhibitor, FID counter, IMP-1 inh, PvdQ inh)
CCN1CCN(CCNC(=O)c2ccc(/C=C3/Sc4ccccc4N(Cc4cccc(Cl)c4)C3=O)cc2)CC1	FID counter 39 (no result: RAD54 inh)
COc1ccc(CCn2c(=N)c(C(=O)NCC3CCCO3)cc3c(=O)n4ccccc4nc32)cc1 (stereo not given)	none
COCC(=O)Oc1c(S(=O)(=O)c2ccc(C)cc2)c(C)nn1-c1ccccc1	PvdQ inh 34.3
COc1ccc(S(=O)(=O)Nc2ccc3c(c2)C(=O)N([C@@H](C)CO)C[C@@H](C)[C@@H](CN(C)C(=O)C2CCCCC2)OCCCC[C@H](C)O3)cc1	none (no result: VIM-2 inhibitor, FID counter, IMP-1 inh, PvdQ inh)
Cc1c(O)c(CN2CCCC2)cc2c3c(c(=O)oc12)CCC3	VIM-2 inhibitor 9.6
C[C@H](CO)N1C[C@H](C)[C@H](CN(C)C(=O)CCC(F)(F)F)OCCCC[C@H](C)Oc2ccc(N(C)C)cc2C1=O	none (no result: VIM-2 inhibitor, FID counter, IMP-1 inh, PvdQ inh)
Cc1ccc2oc(=O)c3cc(C(=O)NCCN4CCN(C)CC4)sc3c2c1	VIM-2 inhibitor 12
C#CCOCCOCCOCCNc1nc(N2CCN(C(=O)[C@H](Cc3cc4ccccc4[nH]3)n3cc([C@@H](N)C(C)CC)nn3)CC2)nc(N2CCN(C(=O)[C@H](CCCCN)n3cc([C@@H](N)CC(C)C)nn3)CC2)n1 (stereo not given in full)	FID counter 44.5 (no result: RAD54 inh, PvdQ inh)
O=C(C[C@H]1CC[C@@H](NC(=O)C2CC2)[C@H](CO)O1)NCc1ccncc1	none (no result: VIM-2 inhibitor, FID counter, IMP-1 inh, PvdQ inh)
CC(=O)OCCCN1C(=O)c2cccc3cc(Br)cc(c23)C1=O	VIM-2 inhibitor 11.7 (no result: RAD54 inh, PvdQ inh)
Cc1ccc2[nH]c(C(=O)O)c(-c3ccccc3)c2c1	VIM-2 inhibitor 9.9
COc1ccccc1-c1nc2s/c(=C\c3cccs3)c(=O)n2n1	none
CCOC(=O)c1c(C)oc2c(F)c(F)c(F)c(F)c2c1=O	IMP-1 inh 8.8
CCOc1ccccc1C(=O)N/N=C/c1cccc2cccnc12	VIM-2 inhibitor 9.2
C(=C\c1nnc(-c2cccs2)o1)/c1ccccc1	PvdQ inh 38
Cc1cc(C)nc(N(C#N)Cc2cccc([N+](=O)[O-])c2)n1	PvdQ inh 36.4 (no result: RAD54 inh)
CCN1CCN(CCNC(=O)c2ccc3c(c2)N(Cc2ccc(F)cc2)C(=O)/C(=C/c2ccccc2)S3)CC1	RAD54 inh 66
CCOC(=O)C(Sc1ncnc2c1sc1nc(N3CCOCC3)c3c(c12)CCCC3)c1ccccc1 (stereo not given)	IMP-1 inh 6.2 (no result: RAD54 inh, PvdQ inh)
CN(C[C@H]1[C@@H](c2ccccc2)[C@H](CO)N1Cc1ccccn1)S(C)(=O)=O	none (no result: VIM-2 inhibitor, FID counter, IMP-1 inh, PvdQ inh)
O=C(CN1CCOCC1)NNc1c2ccccc2nc2ccccc12	none (no result: RAD54 inh)
COc1ccc(Cn2c(=N)c(C(=O)NCC3CCCO3)cc3c(=O)n4ccccc4nc32)cc1 (stereo not given)	VIM-2 inhibitor 9.2
CCOc1ccc(C(=O)N/N=C/c2cccc3cccnc23)cc1	none
Cc1c(Br)c([N+](=O)[O-])nn1CC(=O)Nc1ccc2nc3n(c(=O)c2c1)CCCC3	FID counter 64.4
Cc1ccnc(NC(=O)c2cc3c(=O)oc4ccc(C)cc4c3s2)c1	none
CCNC(=O)C[C@H]1CC[C@@H]2[C@@H](COc3ccc(NS(C)(=O)=O)cc3C(=O)N2C)O1	none (no result: VIM-2 inhibitor, FID counter, IMP-1 inh, PvdQ inh)
Cc1ccc(NC(=O)c2[nH]cnc2C(=O)NN)cc1	none
O=c1oc2c(CN3CCOCC3)c(O)ccc2c2c1CCCC2	none (no result: RAD54 inh)
O=[N+]([O-])c1ccc(Sc2ccccc2Cl)nc1	PvdQ inh 64.5
Cc1ccc(CN2C(=O)c3ccccc3Sc3ccc(C(=O)NCCCN4CCOCC4)cc32)cc1	FID counter 37
C#CCOCCOCCOCCNc1nc(N2CCN(C(=O)[C@H](Cc3ccc(O)cc3)n3cc([C@@H](N)C(C)CC)nn3)CC2)nc(N2CCN(C(=O)[C@H](Cc3cc4ccccc4[nH]3)n3cc([C@@H](N)C(C)CC)nn3)CC2)n1 (stereo not given in full)	FID counter 50.7
N#CC(C#N)=C1NC(N)=C(C#N)C(c2ccccc2)=C1C#N	IMP-1 inh 22.7 (no result: RAD54 inh)
Clc1ccc(Nc2c3c(nc4ncnn24)CCC3)cc1	none
N=c1c(C(=O)NCC2CCCO2)cc2c(=O)n3ccccc3nc2n1Cc1ccc(Cl)cc1 (stereo not given)	VIM-2 inhibitor 9.9
CCN1CCN(c2ccc(S(=O)(=O)N3CCCCC3)cc2NC(=O)/C=C/c2cccc(OC)c2OC)CC1	FID counter 38.0
CCCCNC(=O)c1ccc(C#CC(C)(C)C)c(OC(C)=O)c1	none (no result: VIM-2 inhibitor, FID counter, IMP-1 inh, PvdQ inh)
C#CCOCCOCCOCCNc1nc(N2CCN(C(=O)[C@H](Cc3cc4ccccc4[nH]3)n3cc([C@@H](N)C(C)CC)nn3)CC2)nc(N2CCN(C(=O)[C@H](Cc3cc4ccccc4[nH]3)n3cc([C@@H](N)Cc4ccc(O)cc4)nn3)CC2)n1 (stereo not given in full)	FID counter 41.1 (no result: RAD54 inh, PvdQ inh)
COc1ccc2cc3cc(C(=O)NCCCN4CCOCC4)oc3nc2c1	RAD54 inh 59.9
CC1=NN(c2ccc(Cl)c(C(=O)O)c2)C(=O)/C1=C\c1ccc(-c2ccc(C(=O)O)cc2)o1	IMP-1 inh 7.7 (no result: RAD54 inh)
Cc1cc(C(=O)O)ccc1-c1ccc(/C=C2\SC(=O)N(CC(=O)Nc3ccc4c(c3)OCO4)C2=O)o1	IMP-1 inh 8.0
S=c1nc[nH]c2c1sc1nc(-c3ccccc3)c3c(c12)CCCC3	IMP-1 inh 15.8 (no result: RAD54 inh)
Cc1nnc2ccc(N3CCN(C(=O)c4ccccc4)CC3)nn12	none
Brc1ccc2c(c1)-c1ccccc1C1=NCCN12	RAD54 inh 80.6 (no result: VIM-2 inhibitor, FID counter, IMP-1 inh, PvdQ inh)
Cc1ccc(Nc2nc(-c3c(C)nc4ncccn34)cs2)cc1	none
CN1CCN(c2ncnc3c2sc2nc(N4CCOCC4)c4c(c23)CCC4)CC1	none (no result: RAD54 inh, PvdQ inh)
